Compound activity deposited in PubChem by several laboratories.
UBC13 inh = human UBC13 polyubiquitination inhibition. P61088. UBC13 polyubiquitin chain formation, TR-FRET. actives 0.47% (n = 330,000). inhibition, % at 20 µM; in the data active = inhibition above about 45%, passing the limit was not always enough
TMEM16A inh = mouse TMEM16A channel inhibition, primary screen | Q8BHY3 | HEK293 TMEM16A/YFP iodide influx fluorescence, ionomycin | normalized B-score (activity score, 25-100; higher = stronger inhibition) at 10 µM | actives 1.2% (n = 310,000) | AID 588511;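 active = ratio plate-corrected score three or more library SD toward inhibition, starting fluorescence score within five deviations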;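 also: score derived from kinetic fluorescence span divided by baseline fluorescence per well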
TMEM16A act = mouse TMEM16A channel activation, primary screen; actives 0.3% (n = 340,000); HEK293 TMEM16A/YFP-H148Q/I152L, iodide quench fluorescence; active compounds read low; B-score at 10 µM; Q8BHY3;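 active = fluorescence-ratio B-score plate-corrected deviation score at least 3 library SD below zero, with starting fluorescence score within 5 deviations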;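 also: channel opened by trigger with iodide after compound preincubation; score built on the fluorescence ratio of max minus min over baseline; more negative score means more quench and so TMEM16A activation or potentiation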
FID counter = displaces DNA intercalator in HCV helicase counter-screen; DNA fluorescent intercalator displacement, fluorescence; inhibition, % at 7.9 µM; actives 0.17% (n = 290,000); AID 1845; in the data active = inhibition above about 37%;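 also: higher means more ethidium bromide displaced from hairpin DNA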
Apaf-1 inh = human Apaf-1 inhibition; O14727; actives 0.71% (n = 330,000); inhibition, % at 20 µM; reconstituted apoptosome caspase-3 activity, DEVD-Rh110 fluorescence; AID 489030; active = inhibition of at least 40% at 20 µM
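Material: reconstituted apoptosome with Apaf-1, cytochrome c, caspase-9, procaspase-3, dATP; medium: pH 7.5 Hepes buffer with CHAPS, BSA, DTT; also added: cytochrome c and DEVD-Rh110 substrate; timing: 30 min plus 50 min, RT; signal: Rh110 fluorescence intensity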
TMEM16A reconf = TMEM16A (mouse) chloride channel inhibition, re-confirmation | shares compounds with TMEM16A inh | HEK293 TMEM16A/YFP-H148Q, iodide quench fluorescence; ionomycin added to raise cell calcium | inhibition, % at 10 µM | actives 39% (n = 2,300) | AID 652189;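 active = mean duplicate percent inhibition, scaled so buffer wells are 0 and the reference blocker 100, over three buffer SD above buffer mean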
HEK293 Ca mobil = calcium mobilization counter-screen hit for TMEM16A inhibitor series; shares compounds with TMEM16A inh; TMEM16A/YFP HEK293, Fluo4 calcium mobilization; calcium response (% of ionomycin), % at 10 µM; actives 2% (n = 2,300);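 active = duplicate-averaged calcium signal over 20% of the ionomycin maximum, relative to buffer baseline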;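 also: each well's signal is peak minus trough fluorescence divided by its pre-addition baseline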
YFP-HEK293 quench = parental YFP-HEK293 iodide quench counter-screen activity | YFP ratio F(max-min)/F0 at 10 µM | AID 652233 | ionomycin | 2,300 tested, under 10 active | shares compounds with TMEM16A inh;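 active = yellow fluorescent protein signal ratio exceeding the buffer control mean by over 5 SD of those controls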;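 also: ratio is mean of duplicate wells from kinetic YFP trace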
ClC-1 inh = blocks the rat ClC-1 voltage-dependent chloride channel; CHO ClC-1-YFP, iodide influx fluorescence quench; iodide control reads 0, buffer control 100; ratio percent, % at 10 µM; 2,300 tested, under 10 active; shares compounds with TMEM16A inh; AID 652236;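 active = duplicate-mean ratio percent above the mean of iodide-only control wells, which defines zero, plus 5 of their SD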;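 also: higher percent means stronger block of ClC-1 iodide influx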
Each line names hits and unclear results; the compound was inactive in the other large screens (follow-up assays come after a bar, where shown). A selection: hits, their analogues and other compounds. The true share with any hit is near 2.4%.

O=C(O)COc1ccc2c(c1)CCCC2	none
CCn1c(SCC(=O)Nc2nc(-c3ccccc3)cs2)nnc1-c1ccccc1O	TMEM16A inh 100 | TMEM16A reconf 36.5% | HEK293 Ca mobil inactive | YFP-HEK293 quench inactive | ClC-1 inh inactive
O=C(COc1ccccc1Cl)Nc1ccc2c(c1)C(=O)NC2=O	none
CC1(C)CN(c2cccc(Br)c2)C1=O	none
CCN(CC)CCCN1C=C2C(=O)C(C)(OC(=O)CCC(=O)OC)C(=O)C(Br)=C2C=C1c1ccc(OC)cc1 (stereo not drawn)	none (no result: FID counter)
COC(=O)Nc1ccc(S(=O)(=O)N2CCCC(C(=O)N3CCCCCC3)C2)cc1 (stereo not drawn)	none
CC(c1nnc(SCC(=O)Nc2cccnc2Cl)n1Cc1ccccc1)N(C)C (stereo not drawn)	none
Cc1ccc(C(=O)CC(=O)COc2ccc(Cl)cc2C)cc1	none
Cc1ccc(NC(=O)CSC2=C(C#N)C(c3ccco3)CC(=O)N2)cc1 (stereo not drawn)	TMEM16A inh 25 | TMEM16A reconf inactive | HEK293 Ca mobil inactive | YFP-HEK293 quench inactive | ClC-1 inh inactive
COC(=O)C(C)(C)ONC(=O)Nc1ccccc1Cl	none
O=S(=O)(c1cccc(Br)c1)N1CCN(c2ncnc3scc(-c4ccccc4)c23)CC1	none (no result: UBC13 inh, TMEM16A inh, FID counter, Apaf-1 inh)
N#Cc1c(N2CCN(C(=O)c3ccco3)CC2)nc(-c2ccccc2)c2c1CCCC2	TMEM16A inh 100 | TMEM16A reconf 23.5% | HEK293 Ca mobil inactive | YFP-HEK293 quench inactive | ClC-1 inh inactive
Nc1cc2c3c(cccc3c1)C(=O)N(CCN1CCCC1)C2=O	none (no result: UBC13 inh, Apaf-1 inh)
Oc1ccccc1CNc1cnc2ccccc2c1	TMEM16A inh 100 | TMEM16A reconf inactive | HEK293 Ca mobil inactive | YFP-HEK293 quench inactive | ClC-1 inh inactive
O=C(COC(=O)/C=C/c1cccc(C(F)(F)F)c1)NC(=O)NCc1ccco1	none (no result: TMEM16A inh, FID counter)
CC1CCC(NC(=O)CCS(=O)(=O)c2ccc3c(c2)NC(=O)CS3)CC1 (stereo not drawn)	TMEM16A inh 25 | TMEM16A reconf inactive | HEK293 Ca mobil inactive | YFP-HEK293 quench inactive | ClC-1 inh inactive
COc1ccc(-c2nnc(SCC(=O)NC3CCCC3)n2C)cc1	none
O=C(OCc1ccccc1Cl)c1ccccc1C(=O)c1ccccc1	TMEM16A inh 100 | TMEM16A reconf inactive | HEK293 Ca mobil inactive | YFP-HEK293 quench inactive | ClC-1 inh inactive
CN1CCC(N(C)S(=O)(=O)c2ccc(NC(=O)COc3ccc(F)cc3Cl)cc2)CC1	none
CCCC1=Nc2cc(C(=O)NCCCOC(C)C)ccc2Sc2ccccc21	none
Fc1ccccc1-c1nnc2ccc3ccccc3n12	none
Cc1ccc(NC(=O)c2c(Cl)n(C)c3ccccc23)cc1	none
CC(C)c1csc(CN2CCC(N3CCC(C(=O)N4CCOCC4)CC3)CC2)n1	none
O=c1cc(CSc2nc3ccccc3[nH]2)c2ccccc2[nH]1	none
COc1cccc(C(=O)Nc2ccc(Cl)c(C(F)(F)F)c2)c1	TMEM16A inh 25 | TMEM16A reconf 18% | HEK293 Ca mobil inactive | YFP-HEK293 quench inactive | ClC-1 inh inactive
O=C(CSc1nc2ccccc2o1)Nc1nc(-c2ccccc2)cs1	TMEM16A inh 100 | TMEM16A reconf 47.5% | HEK293 Ca mobil inactive | YFP-HEK293 quench inactive | ClC-1 inh inactive
CN1CCc2c1nc1ccccc1c2N (tested in a mixture with another compound)	none
CCCOc1ccc(CSc2nnc(CCC)n2N)cc1	none
C#CCOCCOCCOCCNc1nc(N2CCN(C(=O)Cn3cc(CCCN=C(N)N)nn3)CC2)nc(N2CCN(C(=O)[C@H](CCCCN)n3cc(CC(C)O)nn3)CC2)n1 (stereo partly drawn)	none (no result: FID counter)
O=C(Cc1ccc(F)cc1)Nc1nnc(-c2ccc(F)cc2)o1	none
Cc1ccc(CSc2nnc(CNc3ccc(F)cc3)o2)cc1	none
CCSc1nnc(NC(=O)Cc2ccc(OC)c(OC)c2)s1	TMEM16A inh 100 | TMEM16A reconf inactive | HEK293 Ca mobil inactive | YFP-HEK293 quench inactive | ClC-1 inh inactive
CC1CCN(c2oc(Cc3cccc4ccccc34)nc2C#N)CC1	TMEM16A inh 25 | TMEM16A reconf inactive | HEK293 Ca mobil inactive | YFP-HEK293 quench inactive | ClC-1 inh inactive
CCC1Oc2ccc(C)cc2N(CC(=O)N(Cc2ccncc2)Cc2ccco2)C1=O (stereo not drawn)	none
N#Cc1c(NC(=O)CN2CCN(C(=O)c3ccco3)CC2)sc2c1CCCCC2	TMEM16A inh 25 | TMEM16A reconf inactive | HEK293 Ca mobil inactive | YFP-HEK293 quench inactive | ClC-1 inh inactive
CCC(C)NS(=O)(=O)c1ccc(S(=O)(=O)N2CCCC3(CCCCC3)C2)cc1 (stereo not drawn)	TMEM16A inh 100 | TMEM16A reconf 52.0% | HEK293 Ca mobil inactive | YFP-HEK293 quench inactive | ClC-1 inh inactive
CCCN1CCc2c(sc(NC(=O)c3ccc(S(=O)(=O)N(C)c4ccccc4)cc3)c2C(=O)NC)C1	FID counter 44 | TMEM16A reconf 24% | HEK293 Ca mobil inactive | YFP-HEK293 quench inactive | ClC-1 inh inactive
O=[N+]([O-])c1ccc2c(c1)ncn2CCc1ccccc1	none
COc1ccc2[nH]c3c(NCc4ccco4)ncnc3c2c1	none (no result: TMEM16A act)
Cc1ccc(NC(=S)NNC(=O)c2cccc([N+](=O)[O-])c2)cc1Cl	TMEM16A inh 25 | TMEM16A reconf 23.5% | HEK293 Ca mobil inactive | YFP-HEK293 quench inactive | ClC-1 inh inactive
COc1ccc(C2=NO[C@@H]3C(=O)N(c4ccc(C)cc4C)C(=O)[C@H]23)cc1OC	none
CCN(CC)S(=O)(=O)c1ccc2oc(SCC3CN=C(c4ccc(OC)cc4)S3)nc2c1 (stereo not drawn)	TMEM16A inh 100 | TMEM16A reconf 16.5% | HEK293 Ca mobil inactive | YFP-HEK293 quench inactive | ClC-1 inh inactive
CCOC(=O)c1c(NC(=O)CSc2nnc(Cc3ccccc3)o2)sc(C(C)=O)c1C	TMEM16A inh 25 | TMEM16A reconf 16% | HEK293 Ca mobil inactive | YFP-HEK293 quench inactive | ClC-1 inh inactive
O=C(CN1CCN(Cc2ccc(Cl)cc2)C1=O)NCc1cccs1	none | TMEM16A reconf inactive | HEK293 Ca mobil inactive | YFP-HEK293 quench inactive | ClC-1 inh inactive
Cc1cc(Cl)ccc1OCc1nc(-c2ccc(O)cc2)n[nH]1	TMEM16A inh 25 | TMEM16A reconf 26% | HEK293 Ca mobil inactive | YFP-HEK293 quench inactive | ClC-1 inh inactive
CCSc1nc(C)nc2sc(C)c(C)c12	none
